# Calls of active or inactive are those of the source. The rule behind the calls is not given here.
# How the values were obtained:
# [1] = system: Pseudomonas aeruginosa; test: Antibacterial activity against Pseudomonas aeruginosa at 100 uM measured after 5 to 6 hrs by microdilution assay; format: functional, organism-based
# [2] = system: Streptomyces scabiei; test: Antibacterial activity against Streptomyces scabiei CGMCC4.7610246 by microdilution assay; format: functional
# Procedure, shortened: (§1)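 Turbidimetric broth microdilution. Log-phase cells were washed and resuspended in broth (LB at 37 °C for B. subtilis and S. aureus; oat bran broth at 28 °C for S. scabies) and seeded at 1 × 10⁵ CFU/mL. Twofold serial dilutions were made with DMSO ≤1% (v/v). A620 was read, then plates were incubated with vigorous shaking. MIC was the lowest concentration with no apparent growth versus vehicle-only medium without cells. Run in triplicate.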
# [3] = system: Staphylococcus aureus; test: Antibacterial activity against Staphylococcus aureus ATCC 25923 by microdilution assay; format: functional; procedure, shortened: as §1
# [4] = system: Escherichia coli; test: Antibacterial activity against Escherichia coli at 100 uM measured after 5 to 6 hrs by microdilution assay; format: functional, organism-based
# [5] = system: Pseudomonas aeruginosa; test: Antibacterial activity against multi-drug resistant Pseudomonas aeruginosa at 100 uM measured after 5 to 6 hrs by microdilution assay; format: functional, organism-based
# Procedure, shortened: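 Log-phase cells seeded at 1 × 10⁵ CFU/mL. Single-dose screen at 100 μM, with DMSO cosolvent at most 1% v/v. Growth measured turbidimetrically at 620 nm, before and after incubation with vigorous shaking.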
# [6] = system: Staphylococcus aureus; test: Antibacterial activity against methicillin-resistant Staphylococcus aureus by microdilution assay; format: functional
# Procedure, shortened: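 Log-phase cells seeded at 1 × 10⁵ CFU/mL. Twofold serial dilutions made in broth with DMSO cosolvent, at most 1% v/v. Turbidity read at 620 nm before and after incubation with vigorous shaking. MIC is the lowest concentration with no apparent growth versus the medium-plus-vehicle control. Run in triplicate.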
# [7] = system: Bacillus subtilis; test: Antibacterial activity against Bacillus subtilis ATCC 6051 by microdilution assay; format: functional; procedure, shortened: as §1
Structure (SMILES),Activity [1],MIC [2],MIC [3],Activity [4],Activity [5],MIC [6],MIC [7]
CC1(C)[C@@H](O)[C@@H](O)[C@H](O)[C@]2(C)[C@H]3CC=C4[C@@H]5C[C@@](C)(C(=O)OCc6ccc([N+](=O)[O-])cc6)CC[C@]5(C)CC[C@@]4(C)[C@]3(C)CC[C@@H]12,inactive,> 50 µg/mL,> 50 µg/mL,inactive,inactive,> 50 µg/mL,> 50 µg/mL
CC(C)OC(=O)[C@@]1(C)CC[C@]2(C)CC[C@]3(C)C(=CC[C@@H]4[C@@]5(C)[C@@H](O)[C@H](O)[C@H](O)C(C)(C)[C@@H]5CC[C@]43C)[C@@H]2C1,inactive,4.2 µg/mL,8.4 µg/mL,inactive,inactive,2 µg/mL,> 33.9 µg/mL
CC1(C)[C@H](O)[C@@H](O)[C@H](O)[C@]2(C)[C@H]3C(=O)C=C4[C@@H]5C[C@@](C)(C(=O)OCc6ccccc6)CC[C@]5(C)CC[C@@]4(C)[C@]3(C)CC[C@@H]12,inactive,> 37.8 µg/mL,> 37.8 µg/mL,inactive,inactive,4 µg/mL,> 37.8 µg/mL
CC1(C)C(=O)[C@@H]2O[C@@H]2[C@]2(C)[C@H]3C(=O)C=C4[C@@H]5C[C@@](C)(C(=O)OCc6ccccc6)CC[C@]5(C)CC[C@@]4(C)[C@]3(C)CC[C@@H]12,inactive,> 50 µg/mL,> 50 µg/mL,inactive,inactive,> 50 µg/mL,> 50 µg/mL
CC1(C)[C@@H](O)[C@@H](O)[C@H](O)[C@]2(C)[C@H]3C(=O)C=C4[C@@H]5C[C@@](C)(C(=O)OCc6ccc([N+](=O)[O-])cc6)CC[C@]5(C)CC[C@@]4(C)[C@]3(C)CC[C@@H]12,inactive,> 50 µg/mL,> 50 µg/mL,inactive,inactive,> 50 µg/mL,> 50 µg/mL
CC1(C)[C@@H](O)[C@@H](O)[C@H](O)[C@]2(C)[C@H]3CC=C4[C@@H]5C[C@@](C)(C(=O)OCc6ccccc6Cl)CC[C@]5(C)CC[C@@]4(C)[C@]3(C)CC[C@@H]12,inactive,> 50 µg/mL,> 50 µg/mL,inactive,inactive,> 50 µg/mL,> 50 µg/mL
CC1(C)[C@@H](O)[C@@H](O)[C@H](O)[C@]2(C)[C@H]3C(=O)C=C4[C@@H]5C[C@@](C)(C(=O)O)CC[C@]5(C)CC[C@@]4(C)[C@]3(C)CC[C@@H]12,inactive,> 50 µg/mL,> 50 µg/mL,inactive,inactive,> 50 µg/mL,> 50 µg/mL
CC1(C)[C@H](O)[C@@H]2O[C@@H]2[C@]2(C)[C@H]3CC=C4[C@@H]5C[C@@](C)(C(=O)OCc6ccccc6)CC[C@]5(C)CC[C@@]4(C)[C@]3(C)CC[C@@H]12,inactive,> 50 µg/mL,> 50 µg/mL,inactive,inactive,> 50 µg/mL,> 50 µg/mL
CC1(C)[C@@H](O)[C@@H](O)[C@H](O)[C@]2(C)[C@H]3C(=O)C=C4[C@@H]5C[C@@](C)(C(=O)OCc6ccc(Cl)cc6)CC[C@]5(C)CC[C@@]4(C)[C@]3(C)CC[C@@H]12,inactive,> 50 µg/mL,> 50 µg/mL,inactive,inactive,> 50 µg/mL,> 50 µg/mL
CC1(C)C(=O)C=C[C@]2(C)[C@H]3C(=O)C=C4[C@@H]5C[C@@](C)(C(=O)OCc6ccccc6)CC[C@]5(C)CC[C@@]4(C)[C@]3(C)CC[C@@H]12,inactive,> 50 µg/mL,> 50 µg/mL,inactive,inactive,> 50 µg/mL,> 50 µg/mL
COC(=O)[C@@]1(C)CC[C@]2(C)CC[C@]3(C)C(=CC(=O)[C@@H]4[C@@]5(C)[C@@H](O)[C@H](O)[C@H](O)C(C)(C)[C@@H]5CC[C@]43C)[C@@H]2C1,inactive,> 50 µg/mL,> 50 µg/mL,inactive,inactive,> 50 µg/mL,> 50 µg/mL
CC1(C)C(=O)C=C[C@]2(C)[C@H]3CC=C4[C@@H]5C[C@@](C)(C(=O)OCc6ccccc6)CC[C@]5(C)CC[C@@]4(C)[C@]3(C)CC[C@@H]12,inactive,34.6 µg/mL,> 34.6 µg/mL,inactive,inactive,> 32 µg/mL,> 34.6 µg/mL
CCCCCCCCCCCCCCCOC(=O)[C@@]1(C)CC[C@]2(C)CC[C@]3(C)C(=CC(=O)[C@@H]4[C@@]5(C)[C@@H](O)[C@H](O)[C@H](O)C(C)(C)[C@@H]5CC[C@]43C)[C@@H]2C1,inactive,> 50 µg/mL,> 50 µg/mL,inactive,inactive,> 50 µg/mL,> 50 µg/mL
CCCCOC(=O)[C@@]1(C)CC[C@]2(C)CC[C@]3(C)C(=CC[C@@H]4[C@@]5(C)[C@@H](O)[C@H](O)[C@H](O)C(C)(C)[C@@H]5CC[C@]43C)[C@@H]2C1,inactive,4.3 µg/mL,> 34.8 µg/mL,inactive,inactive,> 32 µg/mL,> 34.8 µg/mL
CCCCCOC(=O)[C@@]1(C)CC[C@]2(C)CC[C@]3(C)C(=CC(=O)[C@@H]4[C@@]5(C)[C@@H](O)[C@H](O)[C@H](O)C(C)(C)[C@@H]5CC[C@]43C)[C@@H]2C1,inactive,> 50 µg/mL,> 50 µg/mL,inactive,inactive,> 50 µg/mL,> 50 µg/mL
CC1(C)[C@@H](O)[C@@H](O)[C@H](O)[C@]2(C)[C@H]3C(=O)C=C4[C@@H]5C[C@@](C)(C(=O)OCc6ccccc6[N+](=O)[O-])CC[C@]5(C)CC[C@@]4(C)[C@]3(C)CC[C@@H]12,inactive,> 50 µg/mL,> 50 µg/mL,inactive,inactive,> 50 µg/mL,> 50 µg/mL
CCCCOC(=O)[C@@]1(C)CC[C@]2(C)CC[C@]3(C)C(=CC(=O)[C@@H]4[C@@]5(C)[C@@H](O)[C@H](O)[C@H](O)C(C)(C)[C@@H]5CC[C@]43C)[C@@H]2C1,inactive,4.4 µg/mL,> 35.7 µg/mL,inactive,inactive,4 µg/mL,> 35.7 µg/mL
CCCCCCCCCCCCCCCOC(=O)[C@@]1(C)CC[C@]2(C)CC[C@]3(C)C(=CC[C@@H]4[C@@]5(C)[C@@H](O)[C@H](O)[C@H](O)C(C)(C)[C@@H]5CC[C@]43C)[C@@H]2C1,inactive,> 50 µg/mL,> 50 µg/mL,inactive,inactive,> 50 µg/mL,> 50 µg/mL
CC1(C)[C@@H](O)[C@@H](O)[C@H](O)[C@]2(C)[C@H]3CC=C4[C@@H]5C[C@@](C)(C(=O)OCc6ccccc6)CC[C@]5(C)CC[C@@]4(C)[C@]3(C)CC[C@@H]12,inactive,> 36 µg/mL,> 36.9 µg/mL,inactive,inactive,8 µg/mL,> 36.9 µg/mL
CN[C@@H]1[C@H](O[C@H]2[C@H](O[C@H]3[C@H](O)[C@@H](O)[C@H](N=C(N)N)[C@@H](O)[C@@H]3N=C(N)N)O[C@@H](C)[C@]2(O)C=O)O[C@@H](CO)[C@H](O)[C@H]1O [STREPTOMYCIN],,5.8 µg/mL,,,,,2.9 µg/mL
CC1(C)[C@@H](O)[C@@H](O)[C@H](O)[C@]2(C)[C@H]3CC=C4[C@@H]5C[C@@](C)(C(=O)O)CC[C@]5(C)CC[C@@]4(C)[C@]3(C)CC[C@@H]12,inactive,31.2 µg/mL,15.6 µg/mL,inactive,inactive,> 32 µg/mL,> 31.2 µg/mL
CC1(C)[C@@H](O)[C@@H](O)[C@H](O)[C@]2(C)[C@H]3CC=C4[C@@H]5C[C@@](C)(C(=O)OCc6ccccc6[N+](=O)[O-])CC[C@]5(C)CC[C@@]4(C)[C@]3(C)CC[C@@H]12,inactive,> 50 µg/mL,> 50 µg/mL,inactive,inactive,> 50 µg/mL,> 50 µg/mL
CC1(C)[C@@H](O)[C@@H](O)[C@H](O)[C@]2(C)[C@H]3C(=O)C=C4[C@@H]5C[C@@](C)(C(=O)OCc6ccccc6)CC[C@]5(C)CC[C@@]4(C)[C@]3(C)CC[C@@H]12,inactive,> 37.8 µg/mL,> 37.8 µg/mL,inactive,inactive,4 µg/mL,> 37.8 µg/mL
CC1(C)S[C@@H]2[C@H](NC(=O)[C@H](N)c3ccccc3)C(=O)N2[C@H]1C(=O)O [AMPICILLIN],,,1.4 µg/mL,,,,

# Reference: ChEMBL document CHEMBL4477166, “18β-Glycyrrhetinic Acid Derivatives Possessing a Trihydroxylated A Ring Are Potent Gram-Positive Antibacterial Agents” (2016)
